Data published in ChEMBL document CHEMBL1138750, “Design, synthesis, and biological evaluation of 1,2,3,7-tetrahydro-6h-purin-6-one and 3,7-dihydro-1h-purine-2,6-dione derivatives as corticotropin-releasing factor(1) receptor antagonists” (J Med Chem, 2004).

System: not listed separately
Assay: Inhibition of CRF-stimulated cAMP production in human Y-79 retinoblastoma cells
Format: functional, cell-based
Settings: Y79
Summary of the method: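 Human Y-79 retinoblastoma cells, 20 000/well in HBSS with 2 mM CaCl₂, 5 mM MgCl₂, 20 mM HEPES and 1 mM IBMX. Antagonist (typically 0.01–10 000 nM) preincubated 30 min at 37 °C, then 1 nM CRF added for 30 min at 37 °C. cAMP read by HTRF against a cAMP standard curve. Percent inhibition of CRF-induced cAMP determined in triplicate; basal cAMP without CRF also measured.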

| IC50 | Compound |
| --- | --- |
| 14.4 nM | CCc1nc2c(n1C(C1CC1)C1CC1)C(=O)N(C)CN2c1ccc(Cl)cc1Cl |
| 24.2 nM | CCCC(CCC)n1c(CC)nc2c1C(=O)N(C)CN2c1ccc(Cl)cc1Cl |

Target: T1, Corticotropin-releasing factor receptor 1 (Rattus norvegicus, UniProt P35353)
T1 sequence (P35353 whole entry): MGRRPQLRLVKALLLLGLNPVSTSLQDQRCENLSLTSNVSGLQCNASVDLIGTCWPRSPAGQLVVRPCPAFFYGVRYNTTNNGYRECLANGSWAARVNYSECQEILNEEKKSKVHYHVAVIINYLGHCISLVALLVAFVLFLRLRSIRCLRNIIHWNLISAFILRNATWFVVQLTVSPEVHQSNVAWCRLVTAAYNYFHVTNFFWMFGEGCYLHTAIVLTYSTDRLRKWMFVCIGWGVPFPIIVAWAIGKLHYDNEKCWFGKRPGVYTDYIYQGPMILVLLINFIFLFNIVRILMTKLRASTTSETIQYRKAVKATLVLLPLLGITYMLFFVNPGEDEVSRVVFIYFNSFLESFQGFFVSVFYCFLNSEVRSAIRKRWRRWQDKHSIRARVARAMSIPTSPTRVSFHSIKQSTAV
Assay: Inhibition of [125I]- Ovine CRF binding to rat frontal cortex corticotropin releasing factor 1 receptor
Format: tissue-based
Settings: not given
Summary of the method: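 Frozen rat frontal cortex homogenate (25 μg/well) in 50 mM HEPES pH 7.0 with 10 mM MgCl₂, 2 mM EGTA, protease inhibitors, 0.005% Triton X-100, bacitracin and 0.1% ovalbumin. Bound ligand collected by filtration on PEI-treated filters and gamma counted. Nonspecific binding defined with 1 μM DMP696.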

| IC50 | Compound |
| --- | --- |
| 112 nM | CCc1nc2c(n1C(CC)CC)C(=O)N(C)CN2c1ccc(Cl)cc1Cl |
| 898 nM | CCCC(CCC)n1cnc2c1C(=O)N(C)CN2c1ccc(Cl)cc1Cl |
| 27 nM | CCCC(CCC)n1c(CC)nc2c1C(=O)N(C)CN2c1ccc(OC)cc1Cl |
| 43 nM | CCCC(COC)n1c(CC)nc2c1C(=O)N(C)CN2c1ccc(Cl)cc1Cl (stereo not drawn) |
| 456 nM | CCc1nc2c(n1Cc1ccc(OC)cc1)C(=O)N(C)CN2c1ccc(Cl)cc1Cl |
| 875 nM | CCc1nc2c(n1Cc1ccccc1C)C(=O)N(C)CN2c1ccc(OC)cc1Cl |
| 458 nM | CCc1nc2c(n1Cc1ccccc1C)C(=O)N(C)CN2c1ccc(Cl)cc1Cl |
| 10 nM | CCCC(C1CC1)n1c(CC)nc2c1C(=O)N(C)CN2c1ccc(Cl)cc1Cl (stereo not drawn) |
| 51 nM | CCc1nc2c(n1C(CC)C(C)C)C(=O)N(C)CN2c1ccc(Cl)cc1Cl (stereo not drawn) |
| 383 nM | CCCC(CCC)n1c(CC)nc2c1C(=O)N(C)C(C)N2c1ccc(Cl)cc1Cl (stereo not drawn) |
| 22 nM | CCCC(CCC)n1c(CC)nc2c1C(=O)N(C)CN2c1c(C)cc(C)cc1C |
| 52 nM | CCCC(C)n1c(CC)nc2c1C(=O)N(C)CN2c1ccc(Cl)cc1Cl (stereo not drawn) |
| 860 nM | CCc1nc2c(n1COCc1ccccc1)C(=O)N(C)CN2c1ccc(Cl)cc1Cl |
| 18 nM | CCCCC(CC)n1c(CC)nc2c1C(=O)N(C)CN2c1ccc(Cl)cc1Cl (stereo not drawn) |
| 6 nM | CCc1nc2c(n1C(C1CC1)C1CC1)C(=O)N(C)CN2c1ccc(Cl)cc1Cl |
| 173 nM | CCCC(CCC)n1c(CC)nc2c1C(=O)N(C)CN2c1ccc(Cl)cc1 |
| 50 nM | CCCC(CCC)n1c(CC)nc2c1C(=O)N(C)CN2c1ccc(C(C)C)cc1Cl |
| 55 nM | CCc1nc2c(n1C(C)C1CC1)C(=O)N(C)CN2c1ccc(Cl)cc1Cl (stereo not drawn) |
| 75 nM | CCCC(CCC)n1c(CC)nc2c1c(=O)n(C)c(=O)n2-c1ccc(Cl)cc1Cl |
| 555 nM | CCc1nc2c(n1C(CC)C(C)C)C(=O)N(C)CN2c1ccc(C(C)C)cc1Cl (stereo not drawn) |
| 113 nM | CCc1nc2c(n1C(CC)C1CC1)C(=O)N(C)CN2c1ccc(OC)cc1Cl (stereo not drawn) |
| 26 nM | CCc1nc2c(n1C(C)C1CCC1)C(=O)N(C)CN2c1ccc(Cl)cc1Cl (stereo not drawn) |
| 324 nM | CCc1nc2c(n1Cc1ccc(-c3ccccc3)cc1)C(=O)N(C)CN2c1ccc(Cl)cc1Cl |
| 5.4 nM | CCCC(CCC)n1c(CC)nc2c1C(=O)N(C)CN2c1ccc(Cl)cc1Cl |
| 626 nM | CCCC(CCC)n1c(CC)nc2c1C(=O)N(C)C(CC)N2c1ccc(Cl)cc1Cl (stereo not drawn) |
| 14 nM | CCc1nc2c(n1C(CC)C1CC1)C(=O)N(C)CN2c1ccc(Cl)cc1Cl (stereo not drawn) |
